Consider 24 compounds from ChEMBL document CHEMBL1148799, “Solid-phase synthesis and insights into structure-activity relationships of safinamide analogues as potent and selective inhibitors of type B monoamine oxidase” (J Med Chem, 2007).

For assay [1], the target named is T1, Amine oxidase [flavin-containing] B (Rattus norvegicus, UniProt P19643).
T1 sequence (P19643 whole entry): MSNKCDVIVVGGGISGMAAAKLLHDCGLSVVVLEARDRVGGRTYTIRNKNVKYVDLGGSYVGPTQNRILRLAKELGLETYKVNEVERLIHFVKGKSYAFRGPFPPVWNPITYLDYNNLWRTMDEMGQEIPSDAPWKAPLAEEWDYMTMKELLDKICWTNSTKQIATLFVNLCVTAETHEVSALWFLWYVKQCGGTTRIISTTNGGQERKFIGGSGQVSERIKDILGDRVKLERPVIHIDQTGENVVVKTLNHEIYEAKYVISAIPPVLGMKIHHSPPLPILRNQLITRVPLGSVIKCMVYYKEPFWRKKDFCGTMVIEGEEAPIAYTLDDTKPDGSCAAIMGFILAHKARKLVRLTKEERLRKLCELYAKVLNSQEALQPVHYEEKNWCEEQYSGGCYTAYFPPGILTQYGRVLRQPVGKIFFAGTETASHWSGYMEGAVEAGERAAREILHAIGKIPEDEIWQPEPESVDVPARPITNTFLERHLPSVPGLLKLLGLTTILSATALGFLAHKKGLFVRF
The experiment in a line: Inhibition of rat brain mitochondria MAOB by radioenzymatic assay. Put shortly: (§1)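 Rat brain mitochondrial pellet (500 µg protein) in 0.1 M phosphate buffer, pH 7.40, preincubated 30 min at 37 °C with inhibitor (as methanesulfonate salt) or buffer. Then 0.5 µM ¹⁴C-PEA for 10 min at 37 °C, stopped with perchloric acid. Toluene-extracted metabolites counted by liquid scintillation. IC50 by nonlinear regression from 5–8 concentrations (10^-10–10^-5 M) in duplicate, or % inhibition at one concentration.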

Assay [2] concerns the target T2, Amine oxidase [flavin-containing] A (Rattus norvegicus, UniProt P21396).
T2 sequence (P21396 whole entry): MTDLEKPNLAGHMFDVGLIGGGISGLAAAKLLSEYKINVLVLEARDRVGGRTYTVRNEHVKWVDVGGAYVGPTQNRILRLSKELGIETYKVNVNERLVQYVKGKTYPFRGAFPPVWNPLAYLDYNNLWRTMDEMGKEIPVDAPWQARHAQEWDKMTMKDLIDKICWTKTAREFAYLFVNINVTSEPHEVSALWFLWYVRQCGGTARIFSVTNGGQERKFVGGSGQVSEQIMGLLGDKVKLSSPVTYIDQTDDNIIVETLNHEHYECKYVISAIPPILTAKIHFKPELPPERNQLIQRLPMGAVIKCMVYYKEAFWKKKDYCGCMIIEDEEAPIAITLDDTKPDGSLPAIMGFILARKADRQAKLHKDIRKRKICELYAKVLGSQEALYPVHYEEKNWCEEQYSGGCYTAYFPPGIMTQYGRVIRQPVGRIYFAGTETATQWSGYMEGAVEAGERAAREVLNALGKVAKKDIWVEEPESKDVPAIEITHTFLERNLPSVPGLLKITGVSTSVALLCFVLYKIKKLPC
Briefly: Inhibition of rat brain mitochondria MAOA at 100 uM by radioenzymatic assay. Put shortly: (§2)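 Rat brain mitochondrial pellet (500 µg protein) in 0.1 M phosphate buffer, pH 7.40, preincubated 30 min at 37 °C with inhibitor (as methanesulfonate salt) or buffer. Then 5 µM ¹⁴C-5-HT for 30 min at 37 °C, stopped with HCl. Ether-extracted acidic metabolites counted by liquid scintillation. IC50 by nonlinear regression from 5–8 concentrations (10^-10–10^-5 M) in duplicate, or % inhibition at one concentration.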

The target of assay [3] is T1, Amine oxidase [flavin-containing] B. Briefly: Inhibition of rat brain mitochondria MAOB at 10 uM by radioenzymatic assay. Put shortly:
as §1

Assay [4] deals with T2, Amine oxidase [flavin-containing] A. Briefly: Inhibition of rat brain mitochondria MAOA by radioenzymatic assay. Summed up:
as §2

The species entered for another assay is Rattus norvegicus. The experiment in a line: Selectivity index, ratio of IC50 for rat brain mitochondria MAOA to IC50 for rat brain mitochondria MAOB. Put shortly: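 IC50(MAO-A)/IC50(MAO-B). Both come from radioenzymatic assays on rat brain mitochondria after 30 min inhibitor preincubation at 37 °C, pH 7.40. MAO-A used 5 µM ¹⁴C-5-HT for 30 min; MAO-B used 0.5 µM ¹⁴C-PEA for 10 min. IC50s from nonlinear regression of duplicate 5–8-point curves.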

The IC50 is the concentration that gives 50% inhibition. Lower therefore signals inhibition by little substance. One may read the inhibition as the change of the read-out against control, counted positive when it falls. `NC(=O)[C@@H](NCc1ccc(OCc2cccc(Cl)c2)cc1)c1ccccc1` had an IC50 in assay [1] of 10.1 µM. In assay [2], this compound registered an inhibition at 100 µM of 33%.
With `C[C@H](NCc1ccc(OCc2ccc([N+](=O)[O-])cc2)cc1)C(N)=O`, the inhibition at 100 µM in assay [2] came out at 22%. The inhibition at 10 µM in assay [3] came to 37%.
As for `NC(=O)[C@H](CO)NCc1ccc(OCc2ccccc2)cc1`, the figures for the IC50 in assay [4] and in assay [1] were 90 µM and 0.41 µM, respectively. Also, in the assay filed under Rattus norvegicus, the Selectivity index was 220.
The compound `NC(=O)[C@@H](NCc1ccc(OCc2ccc(Cl)cc2)cc1)c1ccccc1` showed an inhibition at 100 µM in assay [2] of 27%. Also, the inhibition at 10 µM in assay [3] is 34%.
In turn, `NC(=O)[C@H](CO)NCc1ccc(OCc2cccc(F)c2)cc1` displayed an IC50 in assay [4] of 100 µM. Besides, the Selectivity index in the assay filed under Rattus norvegicus amounted to 714.
In assay [1], `C[C@H](NCc1ccc(OCc2ccc(Cl)cc2)cc1)C(N)=O` returned an IC50 of 2.2 µM. Further, the inhibition at 100 µM in assay [2] was found to be 37%.
For `NC(=O)[C@@H](NCc1ccc(OCc2cccc(F)c2)cc1)c1ccccc1`, the IC50 in assay [4] stood at 34 µM; in assay [1] it was 10 µM. For the same compound, in the assay listed under Rattus norvegicus, the Selectivity index was 3.4.
In assay [1], `NC(=O)[C@H](CO)NCc1ccc(OCc2cccc(Cl)c2)cc1` came in with a concentration for half-maximal inhibition (IC50) of 0.043 µM. In addition, the Selectivity index in the assay listed under Rattus norvegicus amounted to 1970.
As to `NC(=O)CNCc1ccc(OCc2cccc(Cl)c2)cc1`, the IC50 was found to be 37 µM in assay [4] and 0.34 µM in assay [1]. In addition, the Selectivity index in the assay filed under Rattus norvegicus amounted to 109.
The corresponding values for `NC(=O)CNCc1ccc(OCc2ccccc2)cc1` are 8.5 µM, 3.15 µM and 2.7.
Compound `C[C@@H](NCc1ccc(OCc2cccc(F)c2)cc1)C(N)=O` returned an IC50 in assay [4] of 42 µM.
With `NC(=O)CNCc1ccc(OCc2cccc(F)c2)cc1`, the IC50 worked out at 13.6 µM in assay [4] and 2.24 µM in assay [1]. For the same compound, in the assay filed under Rattus norvegicus, the Selectivity index worked out at 6.1.
Compound `NC(=O)[C@@H](CO)NCc1ccc(OCc2cccc(Cl)c2)cc1` returned an IC50 in assay [4] of 100 µM. Besides, in the assay listed under Rattus norvegicus, the Selectivity index is 909.
For `C[C@H](C(N)=O)N1CCc2cc(OCc3cccc(F)c3)ccc2C1`, the figures for the IC50 in assay [4] and in assay [1] were 50 µM and 0.017 µM, respectively. Besides, the Selectivity index in the assay listed under Rattus norvegicus was 2940.
`NC(=O)[C@H](CO)NCc1ccc(OCc2ccc(Cl)cc2)cc1`: in assay [1], the IC50 amounted to 1.1 µM. The inhibition at 100 µM in assay [2] came out at 47%.
`C[C@@H](C(N)=O)N1CCc2cc(OCc3cccc(F)c3)ccc2C1`: the IC50 in assay [4] stood at 45 µM; in assay [1], 0.24 µM. Moreover, the Selectivity index in the assay listed under Rattus norvegicus came to 188.
For `NC(=O)CNCc1ccc(OCc2ccc(Cl)cc2)cc1` the same measures were 12.4 µM, 7.1 µM and 1.7.
`C[C@H](NCc1ccc(OCc2cccc(Cl)c2)cc1)C(N)=O` had an IC50 in assay [1] of 0.033 µM. Further, the Selectivity index in the assay listed under Rattus norvegicus worked out at 3460.
In turn, `NC(=O)[C@H](CO)NCc1ccc(OCc2ccc([N+](=O)[O-])cc2)cc1` showed an IC50 in assay [1] of 7.01 µM. This compound showed an inhibition at 100 µM in assay [2] of 38%.
The compound `NC(=O)[C@@H](NCc1ccc(OCc2ccccc2)cc1)c1ccccc1` registered an IC50 in assay [1] of 73.8 µM. Moreover, at 100 µM the inhibition in assay [2] was 35%.
In turn, `NC(=O)[C@@H](NCc1ccc(OCc2ccc([N+](=O)[O-])cc2)cc1)c1ccccc1` had an inhibition at 100 µM in assay [2] of 16%. Moreover, the inhibition at 10 µM in assay [3] was determined as 4%.
Regarding `C[C@H](NCc1ccc(OCc2ccccc2)cc1)C(N)=O`, the IC50 in assay [4] is 101 µM; in assay [1] it was 0.26 µM. Besides, the Selectivity index in the assay filed under Rattus norvegicus was 388.
Turning to `NC(=O)CNCc1ccc(OCc2ccc([N+](=O)[O-])cc2)cc1`, the IC50 in assay [4] came to 21.2 µM; in assay [1], 9.1 µM. In addition, the Selectivity index in the assay listed under Rattus norvegicus stood at 2.3.
In the case of `C[C@@H](NCc1ccc(OCc2cccc(Cl)c2)cc1)C(N)=O`, the IC50 in assay [4] stood at 72 µM; in assay [1] it was 0.8 µM. Besides, in the assay listed under Rattus norvegicus, the Selectivity index was found to be 90.
